Measurements taken from ChEMBL document CHEMBL1154367, “Novel 4-N-substituted aryl but-3-ene-1,2-dione derivatives of piperazinyloxazolidinones as antibacterial agents” (2009).
Converted amounts (≈) assume the structure as drawn. The source made the active and inactive calls. The rule behind the calls is not given here.

Key:
Staphylococcus aureus [1] = test: Antibacterial activity against methicillin-resistant Staphylococcus aureus ATCC 70069 after 24 hrs by agar dilution method; type: functional; conditions: ATCC 70069, 24 h
Bacillus cereus = test: Antibacterial activity against Bacillus cereus MTCC 430 after 24 hrs by agar dilution method; type: functional; conditions: MTCC 430, 24 h
Outline: (§1)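 MIC by agar dilution with doubling dilutions in cation-adjusted Mueller Hinton agar, 50–0.019 range, incubated in air at 35 °C for 24 h. Strains pre-grown on nutrient agar at 37 °C for 24 h, then suspended in normal saline with 0.05% Tween 20 at about 1.0–2.0 × 10⁷ cells/mL, matched to 0.5 McFarland.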

Staphylococcus aureus [2] = test: Antibacterial activity against floxacin and methicillin-resistant Staphylococcus aureus ATCC 25923 after 24 hrs by agar dilution method; type: functional; conditions: ATCC 25923, 24 h
Staphylococcus aureus [3] = test: Antibacterial activity against methicillin and vancomycin-resistant Staphylococcus aureus ATCC 29213 after 24 hrs by agar dilution method; type: functional; conditions: ATCC 29213, 24 h
Enterococcus faecalis = test: Antibacterial activity against Enterococcus faecalis MTCC 439 after 24 hrs by agar dilution method; type: functional; conditions: MTCC 439, 24 h; outline: as §1
Streptococcus pyogenes = test: Antibacterial activity against Streptococcus pyogenes after 24 hrs by agar dilution method; type: functional; outline: as §1
Escherichia coli = test: Antibacterial activity against Escherichia coli after 24 hrs by agar dilution method; type: functional, organism-based; outline: as §1
Klebsiella pneumoniae = test: Antibacterial activity against Klebsiella pneumoniae after 24 hrs by agar dilution method; type: functional, organism-based; outline: as §1
Pseudomonas aeruginosa = test: Antibacterial activity against Pseudomonas aeruginosa after 24 hrs by agar dilution method; type: functional, organism-based; outline: as §1

SMILES	MIC (Staphylococcus aureus [1]) [µg/mL]	MIC (Bacillus cereus) [µg/mL]	MIC (Staphylococcus aureus [2]) [µg/mL]	MIC (Staphylococcus aureus [3]) [µg/mL]	MIC (Enterococcus faecalis) [µg/mL]	MIC (Streptococcus pyogenes) [µg/mL]	Activity (Escherichia coli)	Activity (Klebsiella pneumoniae)	Activity (Pseudomonas aeruginosa)
CC(=O)NC[C@H]1CN(c2ccc(N3CCN(C(=O)C(=O)/C=C/c4cccs4)CC3)c(F)c2)C(=O)O1	0.78 (≈ 1.56 µM)	0.39 (≈ 0.779 µM)	0.39 (≈ 0.779 µM)	1.56 (≈ 3.12 µM)	0.78 (≈ 1.56 µM)	0.39 (≈ 0.779 µM)	inactive	inactive	inactive
CC(=O)NC[C@H]1CN(c2ccc(N3CCN(C(=O)C(=O)/C=C/c4ccc(C(F)(F)F)cc4)CC3)c(F)c2)C(=O)O1	0.78 (≈ 1.39 µM)	1.56 (≈ 2.77 µM)	0.78 (≈ 1.39 µM)	1.56 (≈ 2.77 µM)	0.19 (≈ 0.338 µM)	0.19 (≈ 0.338 µM)	inactive	inactive	inactive
CN[C@H](CC(C)C)C(=O)N[C@H]1C(=O)N[C@@H](CC(N)=O)C(=O)N[C@H]2C(=O)N[C@H]3C(=O)N[C@H](C(=O)N[C@H](C(=O)O)c4cc(O)cc(O)c4-c4cc3ccc4O)[C@H](O)c3ccc(c(Cl)c3)Oc3cc2cc(c3O[C@@H]2O[C@H](CO)[C@@H](O)[C@H](O)[C@H]2O[C@H]2C[C@](C)(N)[C@H](O)[C@H](C)O2)Oc2ccc(cc2Cl)[C@H]1O [VANCOMYCIN]	6.25 (≈ 4.31 µM)	0.19 (≈ 0.131 µM)	0.39 (≈ 0.269 µM)	1.56 (≈ 1.08 µM)	0.78 (≈ 0.538 µM)	0.39 (≈ 0.269 µM)			
CC(=O)NC[C@H]1CN(c2ccc(N3CCN(C(=O)C(=O)/C=C/c4ccc(F)c(F)c4)CC3)c(F)c2)C(=O)O1	1.56 (≈ 2.94 µM)	0.39 (≈ 0.735 µM)	0.78 (≈ 1.47 µM)	3.12 (≈ 5.88 µM)	0.78 (≈ 1.47 µM)	0.78 (≈ 1.47 µM)	inactive	inactive	inactive
CC(=O)NC[C@H]1CN(c2ccc(N3CCN(C(=O)C(=O)/C=C/c4ccc(Cl)c(Cl)c4Cl)CC3)c(F)c2)C(=O)O1	> 50	> 50	> 50	> 50	> 50	> 50	inactive	inactive	inactive
CC(=O)NC[C@H]1CN(c2ccc(N3CCN(C(=O)C(=O)/C=C/c4ccc(Cl)cc4)CC3)c(F)c2)C(=O)O1	0.78 (≈ 1.47 µM)	0.39 (≈ 0.737 µM)	0.78 (≈ 1.47 µM)	0.78 (≈ 1.47 µM)	0.78 (≈ 1.47 µM)	0.39 (≈ 0.737 µM)	inactive	inactive	inactive
CC(=O)NC[C@H]1CN(c2ccc(N3CCOCC3)c(F)c2)C(=O)O1 [LINEZOLID]	1.56 (≈ 4.62 µM)	0.78 (≈ 2.31 µM)	1.56 (≈ 4.62 µM)	3.12 (≈ 9.25 µM)	3.12 (≈ 9.25 µM)	1.56 (≈ 4.62 µM)			
CC(=O)NC[C@H]1CN(c2ccc(N3CCN(C(=O)C(=O)/C=C/c4ccc(C)cc4)CC3)c(F)c2)C(=O)O1	0.19 (≈ 0.374 µM)	0.19 (≈ 0.374 µM)	0.19 (≈ 0.374 µM)	0.39 (≈ 0.767 µM)	0.04 (≈ 0.0787 µM)	0.09 (≈ 0.177 µM)	inactive	inactive	inactive
CC(=O)NC[C@H]1CN(c2ccc(N3CCN(C(=O)C(=O)/C=C/c4ccc(F)cc4)CC3)c(F)c2)C(=O)O1	0.78 (≈ 1.52 µM)	0.39 (≈ 0.761 µM)	0.78 (≈ 1.52 µM)	1.56 (≈ 3.04 µM)	0.78 (≈ 1.52 µM)	0.39 (≈ 0.761 µM)	inactive	inactive	inactive
CC(=O)NC[C@H]1CN(c2ccc(N3CCN(C(=O)C(=O)/C=C/c4ccccc4)CC3)c(F)c2)C(=O)O1	0.39 (≈ 0.789 µM)	0.39 (≈ 0.789 µM)	0.78 (≈ 1.58 µM)	0.78 (≈ 1.58 µM)	0.78 (≈ 1.58 µM)	0.39 (≈ 0.789 µM)	inactive	inactive	inactive
CC(=O)NC[C@H]1CN(c2ccc(N3CCN(C(=O)C(=O)/C=C/c4ccco4)CC3)c(F)c2)C(=O)O1	1.56 (≈ 3.22 µM)	0.78 (≈ 1.61 µM)	0.39 (≈ 0.805 µM)	3.12 (≈ 6.44 µM)	0.78 (≈ 1.61 µM)	0.78 (≈ 1.61 µM)	inactive	inactive	inactive
CC(=O)NC[C@H]1CN(c2ccc(N3CCN(C(=O)C(=O)/C=C/c4ccsc4)CC3)c(F)c2)C(=O)O1	0.78 (≈ 1.56 µM)	0.78 (≈ 1.56 µM)	0.78 (≈ 1.56 µM)	1.56 (≈ 3.12 µM)	0.78 (≈ 1.56 µM)	0.39 (≈ 0.779 µM)	inactive	inactive	inactive
